Test [1] has as its target Muscarinic acetylcholine receptor. Put plainly: Compound was tested for the concentration that inhibited the specific binding of (-)-[3H]-NMS to muscarinic receptor in the rat cerebral cortex. Format: tissue-based. A digest of the protocol:
(§1)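 Rat (male Sprague–Dawley, 200–300 g) cerebral cortex homogenate, 10 mg wet tissue/mL in 50 mM Na–K phosphate pH 7.4. Incubated 30 min at 30 °C with 0.3 nM (–)-[3H]NMS plus unlabelled ligand; filtration assay. Nonspecific binding with 10 μM atropine. IC50 from one-site competition fit, corrected by Cheng–Prusoff to Ki; three experiments in triplicate.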

The species entered for test [2] is Cavia porcellus. The test is described as follows: Maximum contractile response relative to that elicited by carbachol in guinea pig ileum. Type of test: functional. A digest of the protocol:
(§2)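 Guinea pig ileum in Tyrode (pH 7.4, 0.3 mM hexamethonium), 37 °C, isotonic contractions at 1 g tension; cumulative agonist concentration–response curves, concentration raised stepwise by a factor of 2.15; maximal contraction expressed relative to the carbachol maximum. Three determinations, each in triplicate.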

For test [3], the species on record is Mus musculus. The test is described as follows: Antimuscarinic activity in intact mice was determined as the dose required to double the dose of oxotremorine inducing a predetermined tremor intensity. Type of test: functional. A digest of the protocol: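 Male Swiss–Webster mice (24–32 g) were given the compound ip at 200 μmol/kg in groups of six or more, with six untreated controls. Twenty minutes later the oxotremorine ED50 (iv) was found by the up-and-down method, with intermittent spontaneous grade 2 tremor as end point. Active compounds were tested at two more doses, and the doubling dose came from linear regression of oxotremorine ED50 against antagonist dose.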

Test [4] is filed under the species Cavia porcellus. Put plainly: Equilibrium dissociation constant of the compound-receptor complex was determined by its ability to antagonize carbachol-induced contractions in the ileum (spasmolytic activity). Type of test: functional. A digest of the protocol:
(§3)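 Isolated guinea pig ileum in Tyrode solution (pH 7.4, 0.3 mM hexamethonium), 37 °C, isotonic recording at 1 g tension. Cumulative carbachol concentration–response curves (stepwise ×2.15) with at least three antagonist concentrations; dissociation constant from shifts, Schild slope checked where range allowed. Three determinations in triplicate.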

Test [5] is filed under the species Mus musculus. Put plainly: Antimuscarinic activity in intact mice was determined as the dose required to double the dose of oxotremorine inducing a predetermined tremor intensity. Type of test: functional. A digest of the protocol: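 Male Swiss–Webster mice (24–32 g), groups of six or more; antagonist given ip 200 μmol/kg, untreated controls. After 20 min, oxotremorine ED50 (iv) estimated by up-and-down method, end point intermittent spontaneous grade 2 tremor. Active compounds tested at two further doses; oxotremorine ED50 plotted against antagonist dose, dose doubling it found by linear regression.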

Test [6] has as its target Muscarinic acetylcholine receptor. Put plainly: Compound was tested for the concentration that inhibited the specific binding of (-)-[3H]-NMS to muscarinic acetylcholine receptor in the rat cerebral cortex. Format: tissue-based. A digest of the protocol:
as §1

The species entered for test [7] is Cavia porcellus. Put plainly: In vitro effective concentration required to elicit half-maximal contractile response in guinea pig ileum.
The species named for test [8] is Cavia porcellus. The test is described as follows: Dissociation constant of the compound-receptor complex. Type of test: functional. A digest of the protocol:
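Guinea pig ileum in Tyrode solution (pH 7.4) with 0.3 mM hexamethonium at 37 °C, contractions recorded isotonically at 1 g tension. Cumulative carbachol concentration–response curves were built in steps of a factor of 2.15, in the presence of at least three antagonist concentrations. Antagonism was analysed by Schild plots.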

The species entered for test [9] is Cavia porcellus. The test is described as follows: Maximum contractile response relative to that elicited by carbachol. Type of test: functional. A digest of the protocol: as §2
Test [10] concerns the target Muscarinic acetylcholine receptor. Put plainly: Compound was tested for the concentration that inhibited the specific binding of (-)-[3H]-NMS to muscarinic receptor in the rat cerebral cortex. Format: tissue-based. A digest of the protocol:
as §1

For test [11], the species on record is Cavia porcellus. Put plainly: Equilibrium dissociation constant of the compound-receptor complex was determined by its ability to antagonize carbachol-induced contractions in the ileum (spasmolytic activity). Type of test: functional. A digest of the protocol: as §3
For test [12], the species on record is Cavia porcellus. The test is described as follows: In vitro effective concentration required to elicit half-maximal contractile response in guinea pig ileum. The source holds these as a separate data set.

The values that follow come from ChEMBL document CHEMBL1124658, “Conformationally restricted analogues of the muscarinic agent N-methyl-N-(1-methyl-4-pyrrolidino-2-butynyl)acetamide” (J Med Chem, 1989).

Where only a bound is given, the exact number is not on record here.

Take `CC(=O)N1CCCC1C#CCN1CCCC1` (stereo not drawn): the Ki in [1] came out at 0.67 µM. In the test filed under Cavia porcellus [2], this compound had an Emax of 0. In addition, the Tremorolytic dose in the test filed under Mus musculus [3] came to 6.3 µM/kg. The same compound registered a Kd in the test filed under Cavia porcellus [4] of 1.4 µM.
Regarding `CN(C)CC#CC1CCC(=O)N1C` (stereo not drawn), the Tremorolytic dose in the test filed under Mus musculus [5] is more than 200 µM/kg. In the test listed under Cavia porcellus [2], this compound showed an Emax of 0. Also, the Kd in the test listed under Cavia porcellus [4] was 496 µM. The inhibition constant (Ki) in [6] turned out to be 204 µM.
As for `CC(=O)N1CCCC1C#CC[N+](C)(C)C.[I-]` (stereo not drawn), in the test filed under Cavia porcellus [2], the Emax is reported as 0.8. In the test listed under Cavia porcellus [7], this compound displayed an EC50 of 7.5 µM. In [6], this compound gave a Ki of 6.1 µM.
`CN1C(=O)CCC1C#CCN1CCCC1` (stereo not drawn) returned a Kd in the test filed under Cavia porcellus [8] of 45.3 µM. This compound also gave a Tremorolytic dose in the test listed under Mus musculus [5] of 78.3 µM/kg. This compound also came in with a Ki in test [1] of 18.3 µM. In addition, the Emax in the test filed under Cavia porcellus [9] was found to be 0.
Turning to `CN1C(=O)CCC1C#CC[N+](C)(C)C.[I-]` (stereo not drawn), the Emax in the test listed under Cavia porcellus [2] is on record as less than 0.6. The compound also had an EC50 in the test filed under Cavia porcellus [7] of more than 500 µM. The compound further showed a Ki in [6] of 145 µM.
In the test filed under Mus musculus [5], `CC(=O)N(C)C(C)C#CCN1CCCC1` (stereo not drawn) yielded a Tremorolytic dose of 0.6 µM/kg. Moreover, the Emax in the test filed under Cavia porcellus [2] was 0.83.
`CC(=O)N1CCCC1C#CCN(C)C` (stereo not drawn) yielded a Tremorolytic dose in the test listed under Mus musculus [5] of 119 µM/kg. Further, the Ki in test [10] stood at 25.4 µM. This compound also gave an Emax in the test filed under Cavia porcellus [2] of 0. Also, the Kd in the test filed under Cavia porcellus [11] was 125 µM.
Take `CC(=O)N(C(C)=O)C(C)C#CCN1CCCC1` (stereo not drawn): in the test filed under Mus musculus [5], the Tremorolytic dose came to 3.2 µM/kg. The compound also came in with an Emax in the test listed under Cavia porcellus [2] of 0. This compound returned a Kd in the test filed under Cavia porcellus [4] of 0.28 µM.
The compound `CC(=O)N1C(=O)CCC1C#CCN1CCCC1` (stereo not drawn) registered a Tremorolytic dose in the test listed under Mus musculus [5] of 3.5 µM/kg. The compound further came in with an Emax in the test listed under Cavia porcellus [2] of 0. In the test filed under Cavia porcellus [4], the affinity, expressed as Kd, was 1.43 µM. Also, the Ki in [6] was 0.78 µM.
Take `CC(=O)N1C(=O)CCC1C#CC[N+](C)(C)C.[I-]` (stereo not drawn): the Emax in the test filed under Cavia porcellus [2] is recorded as 0.78. Also, the EC50 in the test listed under Cavia porcellus [7] was determined as 13.4 µM. The same compound yielded a Ki in [6] of 6.4 µM.
In the case of `CC(=O)N1C(=O)CCC1C#CCN(C)C` (stereo not drawn), in the test listed under Mus musculus [5], the Tremorolytic dose turned out to be 160 µM/kg. The same compound displayed an Emax in the test filed under Cavia porcellus [2] of 0. In addition, the dissociation constant Kd in the test listed under Cavia porcellus [4] worked out at 95.6 µM. Moreover, the Ki in test [6] was found to be 53.2 µM.
For the compound `CN1[C@@H]2CC[C@H]1C[C@@H](OC(=O)C(CO)c1ccccc1)C2` (stereo partly drawn) [ATROPINE], the Kd in the test filed under Cavia porcellus [8] turned out to be 0.0009 µM. In addition, the Tremorolytic dose in the test listed under Mus musculus [3] came to 0.57 µM/kg.
`C[N+](C)(C)CCOC(N)=O.[Cl-]` [CARBACHOL] gave a dissociation constant Kd in the test filed under Cavia porcellus [8] of 15.3 µM. The midpoint of the response in the test filed under Cavia porcellus [12], the EC50, lay at 0.1 µM. The Emax in the test filed under Cavia porcellus [9] turned out to be 1.
